Results on one compound are retold here after ChEMBL document CHEMBL1148356, “Synthesis and biological evaluation of 3-heterocyclyl-7,8,9,10-tetrahydro-(7,10-ethano)-1,2,4-triazolo[3,4-a]phthalazines and analogues as subtype-selective inverse agonists for the GABA(A)alpha5 benzodiazepine binding site” (J Med Chem, 2004).

Assay [1] concerns the target GABA-A receptor; alpha-6/beta-3/gamma-2 (Homo sapiens, UniProt P18507+P28472+Q16445). Nature of the assay: Inhibition of [3H]Ro-151788 binding to human alpha-6-beta-3-gamma-2 GABA-A receptor expressed in L(tk-) cells. Type of assay: cell-based.
In assay [2] the target is GABA-A receptor; alpha-1/beta-3/gamma-2 (Homo sapiens) (UniProt P14867+P18507+P28472). In words: Percent maximum change in electrophysiological response in Xenopus oocytes expressing alpha-1-beta-3-gamma-2 GABA-A receptor. Format: functional, cell-based. Particulars: Oocyte. The method, boiled down: (§1)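 Two-electrode voltage clamp on Xenopus oocytes injected with human GABA-A subunit cDNAs, 24-72 h expression, perfused with modified Barth's medium at pH 7.5, clamped between -40 and -70 mV. The GABA EC20 was titrated against a 3 mM GABA maximum. […] Result is % change of control current, mean ± SE of ≥4 oocytes.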

The target of assay [3] is GABA-A receptor; alpha-3/beta-3/gamma-2 (Homo sapiens) (UniProt P18507+P28472+P34903). Nature of the assay: Percent maximum change in electrophysiological response in Xenopus oocytes expressing alpha-3-beta-3-gamma-2 GABA-A receptor. Particulars: Oocyte. Format: functional, cell-based. The method, boiled down: as §1

Chain of GABA-A receptor; alpha-6/beta-3/gamma-2 (P18507 whole entry, the tested form may be a part): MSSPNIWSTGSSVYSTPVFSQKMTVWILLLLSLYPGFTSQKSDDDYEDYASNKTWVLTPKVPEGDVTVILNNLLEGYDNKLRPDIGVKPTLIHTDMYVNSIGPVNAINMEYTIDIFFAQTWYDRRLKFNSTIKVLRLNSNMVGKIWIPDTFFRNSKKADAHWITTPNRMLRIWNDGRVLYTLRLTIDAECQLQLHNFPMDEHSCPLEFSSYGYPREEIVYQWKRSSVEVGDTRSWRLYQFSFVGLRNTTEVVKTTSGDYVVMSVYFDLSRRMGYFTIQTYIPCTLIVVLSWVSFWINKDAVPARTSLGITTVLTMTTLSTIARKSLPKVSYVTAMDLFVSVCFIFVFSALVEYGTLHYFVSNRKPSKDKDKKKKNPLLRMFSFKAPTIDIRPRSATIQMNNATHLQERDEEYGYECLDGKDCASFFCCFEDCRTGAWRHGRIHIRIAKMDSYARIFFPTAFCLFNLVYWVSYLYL
Chain of GABA-A receptor; alpha-6/beta-3/gamma-2 (P28472 whole entry, the tested form may be a part): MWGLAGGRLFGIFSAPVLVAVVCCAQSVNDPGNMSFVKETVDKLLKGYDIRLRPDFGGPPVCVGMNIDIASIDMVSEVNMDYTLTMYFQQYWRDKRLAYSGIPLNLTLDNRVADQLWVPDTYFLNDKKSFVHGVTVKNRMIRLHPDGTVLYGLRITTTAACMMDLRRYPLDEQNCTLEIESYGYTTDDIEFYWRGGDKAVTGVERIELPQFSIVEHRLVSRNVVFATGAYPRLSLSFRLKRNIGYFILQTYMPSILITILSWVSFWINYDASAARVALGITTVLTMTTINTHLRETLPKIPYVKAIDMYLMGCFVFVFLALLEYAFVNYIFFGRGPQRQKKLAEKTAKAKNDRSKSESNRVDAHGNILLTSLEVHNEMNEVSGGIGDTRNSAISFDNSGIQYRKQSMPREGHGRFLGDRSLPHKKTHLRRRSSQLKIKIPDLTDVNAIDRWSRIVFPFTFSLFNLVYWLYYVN
Chain of GABA-A receptor; alpha-6/beta-3/gamma-2 (Q16445 whole entry, the tested form may be a part): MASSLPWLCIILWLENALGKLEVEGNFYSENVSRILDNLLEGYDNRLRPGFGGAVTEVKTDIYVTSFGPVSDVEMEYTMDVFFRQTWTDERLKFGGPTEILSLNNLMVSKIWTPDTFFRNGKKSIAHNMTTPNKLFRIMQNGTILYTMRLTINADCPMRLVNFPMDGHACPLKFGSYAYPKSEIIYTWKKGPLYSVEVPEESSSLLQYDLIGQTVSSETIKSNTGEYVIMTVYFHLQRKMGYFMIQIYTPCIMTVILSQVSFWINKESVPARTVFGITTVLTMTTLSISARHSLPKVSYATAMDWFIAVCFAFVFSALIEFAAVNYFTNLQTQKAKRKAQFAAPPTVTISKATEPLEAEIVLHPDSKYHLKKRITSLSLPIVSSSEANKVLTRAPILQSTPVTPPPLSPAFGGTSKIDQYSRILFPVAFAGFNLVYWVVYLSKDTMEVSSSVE

In assay [1], `Cc1cc(-c2nnc3c4ccccc4c(OCc4ccccn4)nn23)no1` returned a Ki of 4.41 µM. In addition, the Efficacy in assay [2] is -14%; in assay [3] it was -17%.

For orientation: Ki means a measure of affinity in units of concentration, obtained from inhibition or displacement.
